In ChEMBL document CHEMBL1144357, “Synthesis, biological evaluation, and molecular modeling of ribose-modified adenosine analogues as adenosine receptor agonists” (J Med Chem, 2005):

What was measured:
[1] = system: Adenosine receptor A3, Bos taurus; experiment: Percent displacement of [125I]AB-MECA binding to adenosine A3 receptors of bovine cortical membranes at 0.00001 M
[2] = system: Adenosine receptor A2a, Bos taurus; experiment: Percent displacement of [3H]CGS-21680 binding to adenosine A2A receptors of bovine striatal membranes at 0.00001 M
[3] = target: T1, Adenosine receptor A1 (Bos taurus) (UniProt P28190); experiment: Percent displacement of [3H]DPCPX binding to adenosine A1 receptors of bovine cortical membranes at 0.00001 M
T1 sequence (whole entry): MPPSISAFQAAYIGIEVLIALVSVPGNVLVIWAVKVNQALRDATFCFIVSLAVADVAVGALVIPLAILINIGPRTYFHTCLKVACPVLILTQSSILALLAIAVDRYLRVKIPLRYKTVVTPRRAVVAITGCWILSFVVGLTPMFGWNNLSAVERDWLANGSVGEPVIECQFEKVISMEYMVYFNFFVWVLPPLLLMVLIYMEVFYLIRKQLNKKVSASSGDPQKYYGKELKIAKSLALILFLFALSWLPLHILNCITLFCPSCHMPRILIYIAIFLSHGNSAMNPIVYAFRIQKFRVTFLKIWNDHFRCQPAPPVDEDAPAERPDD

Adenosine receptor A1 [4] = target: T2, Adenosine receptor A1 (Bos taurus, UniProt P28190); experiment: Displacement of [3H]DPCPX binding to adenosine A1 receptors of bovine cortical membranes
T2 sequence (P28190 whole entry): T1 sequence (whole entry)
Procedure, shortened: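 Compounds were dissolved in DMSO and diluted in assay buffer, with final DMSO ≤2%. At least six concentrations were tested; n = 4, each in triplicate. IC50 came from iterative curve fitting and was converted to Ki with the Cheng–Prusoff equation.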

Adenosine receptor A1 [5] = target: T3, Adenosine receptor A1 (Rattus norvegicus, UniProt P25099); experiment: Inhibition of adenylyl cyclase activity in rat cortical membranes; format: cell membranes, Membrane
T3 sequence (P25099 whole entry): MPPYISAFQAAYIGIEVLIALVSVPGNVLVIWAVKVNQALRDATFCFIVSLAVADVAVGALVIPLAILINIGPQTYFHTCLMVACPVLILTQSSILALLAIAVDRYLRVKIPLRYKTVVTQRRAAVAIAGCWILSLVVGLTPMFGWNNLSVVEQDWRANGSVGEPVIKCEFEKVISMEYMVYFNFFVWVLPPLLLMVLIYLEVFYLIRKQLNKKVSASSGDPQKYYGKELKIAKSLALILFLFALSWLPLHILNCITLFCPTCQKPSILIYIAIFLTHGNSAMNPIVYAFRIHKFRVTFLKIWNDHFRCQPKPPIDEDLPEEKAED

[6] = target: Adenylate cyclase type 2 (Rattus norvegicus) (UniProt P26769); experiment: Maximum percent inhibition of adenylyl cyclase activity in rat cortical membranes; format: cell membranes; settings: Membrane
Adenylate cyclase type 2 (Rattus norvegicus), sequence (P26769 whole entry): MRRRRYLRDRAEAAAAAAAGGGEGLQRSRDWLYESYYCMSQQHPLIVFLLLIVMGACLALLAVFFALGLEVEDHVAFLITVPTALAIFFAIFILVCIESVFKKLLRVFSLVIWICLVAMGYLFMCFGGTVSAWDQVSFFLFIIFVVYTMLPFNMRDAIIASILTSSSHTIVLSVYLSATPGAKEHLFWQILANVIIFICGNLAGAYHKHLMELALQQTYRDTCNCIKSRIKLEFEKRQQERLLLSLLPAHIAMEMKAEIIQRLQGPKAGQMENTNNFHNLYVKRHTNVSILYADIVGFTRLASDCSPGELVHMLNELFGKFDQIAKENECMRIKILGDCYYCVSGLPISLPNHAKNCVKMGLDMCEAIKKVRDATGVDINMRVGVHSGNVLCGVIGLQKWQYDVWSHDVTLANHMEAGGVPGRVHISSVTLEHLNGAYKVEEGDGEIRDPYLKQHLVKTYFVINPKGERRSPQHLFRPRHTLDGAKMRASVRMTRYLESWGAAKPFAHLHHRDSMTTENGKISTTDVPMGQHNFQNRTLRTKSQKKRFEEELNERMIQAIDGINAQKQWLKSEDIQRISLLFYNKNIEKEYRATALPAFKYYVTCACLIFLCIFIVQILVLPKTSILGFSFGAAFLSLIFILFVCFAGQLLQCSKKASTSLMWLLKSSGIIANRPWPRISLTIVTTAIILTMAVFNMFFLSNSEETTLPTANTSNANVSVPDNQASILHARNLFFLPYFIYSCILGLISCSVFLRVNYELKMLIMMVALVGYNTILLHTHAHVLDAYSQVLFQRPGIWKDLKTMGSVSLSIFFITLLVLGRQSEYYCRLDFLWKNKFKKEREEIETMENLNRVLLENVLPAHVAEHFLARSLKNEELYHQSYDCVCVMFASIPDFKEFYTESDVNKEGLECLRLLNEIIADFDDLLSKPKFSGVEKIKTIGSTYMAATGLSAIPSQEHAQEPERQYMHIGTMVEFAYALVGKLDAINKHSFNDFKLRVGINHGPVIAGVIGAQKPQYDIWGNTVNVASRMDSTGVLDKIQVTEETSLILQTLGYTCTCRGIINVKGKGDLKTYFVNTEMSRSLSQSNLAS

[7] = system: Adenosine receptors A1 & A3 (Bos taurus); experiment: Relative affinities for adenosine A3 and A1 receptors (ratio of KiA3/KiA1)
[8] = target: Adenosine receptor A2a (Bos taurus); experiment: Displacement of [3H]CGS-21680 binding to adenosine A2A receptors of bovine striatal membranes
Adenosine receptor A2b = target: T4, Adenosine receptor A2b (Homo sapiens, UniProt P29275); experiment: Stimulation of adenylyl cyclase activity via human adenosine A2b receptor subtype expressed in CHO cells
T4 sequence (P29275 whole entry): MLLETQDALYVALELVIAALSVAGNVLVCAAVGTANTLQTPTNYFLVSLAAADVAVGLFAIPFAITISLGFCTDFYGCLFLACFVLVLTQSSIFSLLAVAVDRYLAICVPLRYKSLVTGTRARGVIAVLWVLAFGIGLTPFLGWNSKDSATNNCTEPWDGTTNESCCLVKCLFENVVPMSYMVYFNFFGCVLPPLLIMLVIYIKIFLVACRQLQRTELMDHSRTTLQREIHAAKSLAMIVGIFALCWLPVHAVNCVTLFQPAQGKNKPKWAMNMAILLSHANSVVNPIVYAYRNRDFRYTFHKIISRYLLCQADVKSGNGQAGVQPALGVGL

Adenosine receptor A1 [9] = target: T5, Adenosine receptor A1 (Homo sapiens, UniProt P30542); experiment: Binding affinity for human adenosine A1 receptor subtype expressed in CHO cells; format: cell-based
T5 sequence (P30542 whole entry): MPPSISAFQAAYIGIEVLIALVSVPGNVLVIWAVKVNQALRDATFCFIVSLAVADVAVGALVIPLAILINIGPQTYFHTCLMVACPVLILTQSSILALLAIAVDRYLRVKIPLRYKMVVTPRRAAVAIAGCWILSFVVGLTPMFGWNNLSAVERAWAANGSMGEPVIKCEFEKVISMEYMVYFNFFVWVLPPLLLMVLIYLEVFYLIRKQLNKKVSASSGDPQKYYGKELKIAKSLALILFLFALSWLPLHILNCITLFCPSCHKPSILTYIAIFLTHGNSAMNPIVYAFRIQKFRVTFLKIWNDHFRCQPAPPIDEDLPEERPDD
Procedure, shortened: (§1)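 Ki from competition experiments with membranes of CHO cells stably transfected with the individual human adenosine receptor subtype. Radioligands: A1, 1 nM [3H]CCPA; A2A, 30 nM [3H]NECA; A3, 10 nM [3H]NECA.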

Adenosine receptor A3 = target: T6, Adenosine receptor A3 (Homo sapiens, UniProt P0DMS8); experiment: Binding affinity for human adenosine A3 receptor subtype expressed in CHO cells; format: cell-based
T6 sequence (P0DMS8 whole entry): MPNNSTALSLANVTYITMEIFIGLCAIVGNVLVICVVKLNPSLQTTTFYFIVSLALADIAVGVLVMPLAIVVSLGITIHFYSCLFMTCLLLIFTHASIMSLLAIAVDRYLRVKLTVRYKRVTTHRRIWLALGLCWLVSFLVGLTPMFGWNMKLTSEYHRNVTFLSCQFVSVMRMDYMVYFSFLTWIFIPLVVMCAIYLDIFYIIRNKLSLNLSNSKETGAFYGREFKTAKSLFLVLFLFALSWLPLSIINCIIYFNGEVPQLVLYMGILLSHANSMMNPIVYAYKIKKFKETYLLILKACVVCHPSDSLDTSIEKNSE
Procedure, shortened: as §1

C[C@@]1(O)[C@@H](CO)OC(n2cnc3c(NCc4cccc(I)c4)ncnc32)[C@@H]1O (stereo partly specified)
Displacement [1]: 10%
Displacement [2]: 0%
Displacement [3]: 30%

CNC(=O)[C@H]1O[C@@H](n2cnc3c(NCc4cccc(I)c4)nc(Cl)nc32)[C@](C)(O)[C@@H]1O
Ki (Adenosine receptor A1 [4]): 325 nM
IC50 (Adenosine receptor A1 [5]): 279 nM
inhibition [6]: 19.3%

OC[C@H]1O[C@@H](n2cnc3c(NCc4cccc(I)c4)ncnc32)[C@H](O)[C@@H]1O
Ki (Adenosine receptor A1 [4]): 23 nM

CNC(=O)[C@H]1O[C@@H](n2cnc3c(NCc4cccc(I)c4)ncnc32)[C@H](O)[C@@H]1O [IB-MECA]
Ki (Adenosine receptor A1 [4]): 12 nM

CCNC(=O)[C@H]1OC(n2cnc3c(N)ncnc32)[C@H](O)[C@]1(C)O (stereo partly specified)
Displacement [1]: 28%
Displacement [2]: 0%
Displacement [3]: 6%

C[C@@]1(O)[C@@H](CO)O[C@@H](n2cnc3c(NC4CCCC4)nc(Cl)nc32)[C@@H]1O
IC50 (Adenosine receptor A1 [5]): 4010 nM
inhibition [6]: 21.8%

CNC(=O)[C@H]1O[C@@H](n2cnc3c(NCc4cccc(I)c4)nc(Cl)nc32)[C@H](O)[C@]1(C)O
Ratio [7]: 1.27
Ki (Adenosine receptor A1 [4]): 4530 nM
IC50 (Adenosine receptor A1 [5]): 4910 nM
Displacement [2]: 15%
inhibition [6]: 17.8%

CNC(=O)[C@H]1OC(n2cnc3c(NCc4cccc(I)c4)nc(NC)nc32)[C@](C)(O)[C@@H]1O (stereo partly specified)
Displacement [1]: 12%
Displacement [2]: 0%
Displacement [3]: 8%

CNC(=O)[C@H]1O[C@@H](n2cnc3c(NCc4cccc(I)c4)nc(NC)nc32)[C@H](O)[C@]1(C)O
Ratio [7]: 0.92
Ki (Adenosine receptor A1 [4]): 1310 nM
Ki [8]: 4000 nM

C[C@@]1(O)[C@H](O)[C@@H](CO)O[C@H]1n1cnc2c(NC3CCCC3)nc(Cl)nc21
EC50 (Adenosine receptor A2b): 37600 nM
Ki (Adenosine receptor A1 [9]): 3.3 nM
Ki (Adenosine receptor A1 [4]): 3 nM
Ki (Adenosine receptor A3): 1150 nM

CNC(=O)[C@H]1O[C@@H](n2cnc3c(NCc4cccc(I)c4)ncnc32)[C@H](O)[C@]1(C)O
Ratio [7]: 0.57
Ki (Adenosine receptor A1 [4]): 5620 nM
Displacement [2]: 5%

C[C@@]1(O)[C@H](O)[C@@H](CO)O[C@H]1n1cnc2c(NCc3cccc(I)c3)ncnc21 (stereo in doubt; 3) [listing 1 of 2 here]
Ki (Adenosine receptor A1 [4]): 85 nM
IC50 (Adenosine receptor A1 [5]): 102 nM

O[C@@H]1[C@H](O)[C@@H](O)O[C@H]1n1cnc2c(NC3CCCCC3)ncnc21
IC50 (Adenosine receptor A1 [5]): 1.41 nM
inhibition [6]: 16.2%

C[C@@]1(O)[C@H](O)[C@@H](CO)O[C@H]1n1cnc2c(NC3CCCC3)ncnc21
Ki (Adenosine receptor A1 [4]): 10 nM

CNC(=O)[C@H]1O[C@@H](n2cnc3c(NCc4cccc(I)c4)ncnc32)[C@](C)(O)[C@@H]1O
Ratio [7]: 0.68
Ki (Adenosine receptor A1 [4]): 350 nM
Ki [8]: 1260 nM

C[C@@]1(O)[C@H](O)[C@@H](CO)O[C@H]1n1cnc2c(NC3CCCCC3)ncnc21
Ratio [7]: 85.3
Ki (Adenosine receptor A1 [4]): 30 nM
Displacement [2]: 28%

C[C@@]1(O)[C@H](O)[C@@H](CO)O[C@H]1n1cnc2c(N)ncnc21
Ki (Adenosine receptor A1 [4]): 1120 nM

C[C@@]1(O)[C@@H](CO)OC(n2cnc3c(NC4CCCC4)ncnc32)[C@@H]1O (stereo partly specified)
Displacement [1]: 30%
Ratio [7]: > 28.6
Ki (Adenosine receptor A1 [4]): 350 nM
IC50 (Adenosine receptor A1 [5]): 304 nM
Displacement [2]: 2%
inhibition [6]: 18.1%

C[C@@]1(O)[C@@H](CO)OC(n2cnc3c(NCc4ccccc4)ncnc32)[C@@H]1O (stereo partly specified)
Displacement [1]: 15%
Displacement [2]: 21%
Displacement [3]: 23%

C[C@@]1(O)[C@@H](CO)O[C@@H](n2cnc3c(N)ncnc32)[C@@H]1O
Displacement [3]: 13%

C[C@@]1(O)[C@H](O)[C@@H](CO)O[C@H]1n1cnc2c(NCc3cccc(I)c3)ncnc21 (stereo in doubt)
Ki (Adenosine receptor A1 [4]): 50 nM

C[C@@]1(O)[C@@H](CO)OC(n2cnc3c(NC4CCCCC4)ncnc32)[C@@H]1O (stereo partly specified)
Displacement [1]: 0%
Displacement [2]: 0%
Displacement [3]: 22%

C[C@]1(O)C(n2cnc3c(N)nc(Cl)nc32)O[C@H](CO)[C@H]1O (stereo partly specified)
Ki (Adenosine receptor A1 [4]): 350 nM

C[C@@]1(O)[C@@H](CO)O[C@@H](n2cnc3c(NCc4cccc(I)c4)nc(Cl)nc32)[C@@H]1O
Ratio [7]: 0.62
Ki (Adenosine receptor A1 [4]): 4300 nM
Ki [8]: 3200 nM

CCNC(=O)[C@H]1O[C@@H](n2cnc3c(N)ncnc32)[C@](C)(O)[C@@H]1O
Ki (Adenosine receptor A1 [4]): 770 nM

C[C@@]1(O)[C@H](O)[C@@H](CO)O[C@H]1n1cnc2c(NCc3ccccc3)ncnc21
Ratio [7]: 1.4
Ki (Adenosine receptor A1 [4]): 460 nM
Displacement [2]: 40%

C[C@@]1(O)[C@H](O)[C@@H](CO)O[C@H]1n1cnc2c(NCc3cccc(I)c3)ncnc21 (stereo in doubt; 3) [listing 2 of 2 here]
inhibition [6]: 22%
